Among the data in ChEMBL document CHEMBL1155843, “Selective alkylation of beta(II)-tubulin and thioredoxin-1 by structurally related subsets of aryl chloroethylureas leading to either anti-microtubules or redox modulating agents” (2008) are Activity and GI50 values, retold here.

Assay [1] relates to M21. The experiment in a line: Inhibition of nuclear translocation of thioredoxin-1 from cytosol in human M21 cells at 2 times GI50 after 16 hrs by immunocytofluorescence. The format is functional, cell-based. Put shortly:
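Cells were fixed in 3.7% formaldehyde (20 min), permeabilized with 0.1% saponin and blocked with 3% BSA. Staining used anti-Trx-1 monoclonal (1:200, 2 h, 37 °C) and Alexa-488 anti-mouse IgG (1:1000, 1 h). Trx-1 cytosol/nucleus localization was read by confocal immunofluorescence.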

For assay [2], the system named is M21. The assay is described as follows: Induction of beta2-tubulin alkylation in human M21 cells at 2 times GI50 by Western blot analysis. The class given is cell-based. Put shortly:
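Floating and adherent cells were pooled and lysed in boiled Laemmli buffer; protein was measured by Lowry. 20 µg per lane ran on 10% SDS-PAGE and was blotted with anti-βII-tubulin (1:500), HRP anti-mouse (1:2500) and ECL. Alkylation was scored as a faster-migrating βII-tubulin band.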

In assay [3] the test system is MCF7. The experiment in a line: Cell cycle arrest in human MCF7 cells assessed as accumulation at S phase at 2 times GI50 after 24 hrs by flow cytometry. The format is functional. Put shortly:
(§1)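 Cells were trypsinized, PBS-washed, fixed in ice-cold ethanol, and stained with propidium iodide plus RNase for 30 min at room temperature. G0/G1, S and G2/M fractions were measured by flow cytometry.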

The test system of assay [4] is MCF7. The assay is described as follows: Cell cycle arrest in human MCF7 cells assessed as accumulation at G0/G1 phase at 2 times GI50 after 24 hrs by flow cytometry. The class given is functional. The procedure, abridged: as §1
Assay [5] relates to MCF7. The experiment in a line: Cell cycle arrest in human MCF7 cells assessed as accumulation at G2/M phase at 2 times GI50 after 24 hrs by flow cytometry. The class given is functional. The procedure, abridged:
as §1

Assay [6] has as its system M21. The experiment in a line: Antiproliferative activity against human M21 cells after 48 hrs by sulforhodamine B method. The note with it: for GI50: M21, 48 h. The format is functional. The procedure, abridged:
(§2)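 Seeding per well: 5 × 10³ HT-29 cells, or 3.5 × 10³ M21 or MCF-7 cells. Drugs were dissolved fresh in DMSO and serially diluted in medium (final range 100 to 0.3), with DMSO held at 0.12%. Cells were exposed for 48 h, fixed with cold TCA (10% final, 1 h, 4 °C) and stained with 0.1% SRB for 15 min. Dye was solubilized in 10 mM Tris and read at A585. Day-0 OD was subtracted, inhibition was calculated against DMSO cells, and n ≥ 3.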

For a further assay, the system named is HT-29. The experiment in a line: Antiproliferative activity against human HT29 cells after 48 hrs by sulforhodamine B method. The class given is functional. The note with it: for GI50: HT-29, 48 h. The procedure, abridged:
as §2

The subject of assay [7] is MCF7. The experiment in a line: Antiproliferative activity against human MCF7 cells after 48 hrs by sulforhodamine B method. The settings on record: for GI50: MCF7, 48 h. The format is functional. The procedure, abridged: as §2

Active and inactive are the calls of the source. The rule behind the calls is not given here.

Turning to `O=C(NCCCl)Nc1ccc(Oc2ccccc2)cc1`, the outcome in the assay with M21 [1] and with M21 [2] was inactive. In addition, the results for the Activity with MCF7 [3], with MCF7 [4] and in the assay with MCF7 [5] were 20%, 15% and 65%, respectively.
For the compound `CC1CCC(Oc2ccc(NC(=O)NCCCl)cc2)CC1` (stereo not drawn), the GI50 came out at 23 µM in the assay on M21 [6], 16 µM in the assay on HT-29 and 21 µM in the assay with MCF7 [7]. Further, the result in the assay on M21 [1] was Active. In addition, in the assay on M21 [2], the result was inactive. For the same compound, the results for the Activity with MCF7 [3], in the assay with MCF7 [4] and with MCF7 [5] were 13%, 63% and 25%, respectively.
`O=C(CCl)NC(=O)Nc1ccc(N2CCOCC2)cc1` had a GI50 in the assay with M21 [6] of 8.3 µM. Also, in the assay with M21 [2], the outcome was inactive.
Consider `O=C(NCCCl)Nc1cccc(OC2CCCC2)c1`, for which the outcome in the assay on M21 [2] was inactive.
With `O=C(NCCCl)Nc1ccc(N2CCOCC2)cc1`, the outcome in the assay on M21 [6], in the assay with M21 [2], with HT-29 and in the assay on MCF7 [7] was inactive.
Compound `c1cc(NC2=NCCO2)cc(C2CCCCC2)c1` gave a GI50 in the assay on M21 [6] of 45 µM. Also, the outcome in the assay with M21 [1] was Active. Further, the outcome in the assay with M21 [2] was inactive.
Consider `O=C(NCCCl)NC1c2ccccc2-c2ccccc21`, for which the outcome in the assay with M21 [1] and in the assay on M21 [2] was inactive. Also, the Activity with MCF7 [3] stood at 29%; in the assay with MCF7 [4], 63%; in the assay with MCF7 [5], 8%.
In the case of `O=C(NCCCl)Nc1ccc(OC2CCCCCC2)cc1`, the outcome with M21 [1] was Active. Further, the outcome in the assay with M21 [2] was inactive. The GI50 in the assay with HT-29 is 13 µM.
Take `O=C(NCCCl)Nc1ccc(C2CCCCC2)cc1`: the outcome in the assay on M21 [1] was Active. The result with M21 [2] was inactive.
In the assay on M21 [6], `c1ccc(NC2=NCCO2)cc1` returned a GI50 of 81 µM. In addition, the outcome in the assay on M21 [1] and in the assay with M21 [2] was inactive.
Turning to `c1cc(N2CCOCC2)ccc1NC1=NCCO1`, the outcome in the assay with M21 [6], in the assay on M21 [1] and in the assay with M21 [2] was inactive.
On to `O=C(CCl)NC(=O)Nc1ccc(C2CCCCC2)cc1`, for which the outcome in the assay with M21 [1] was Active. In the assay with M21 [2], the result was inactive.
`O=C(NCCCl)Nc1ccc(OC2CCCC2)cc1`: the result with M21 [1] was Active. Further, in the assay on M21 [2], the outcome was inactive.
`O=C(NCCCl)Nc1cccc(OC2CCCCCC2)c1`: the outcome in the assay on M21 [1] was Active. The result with M21 [2] was inactive.
`c1cc(C2CCCCC2)ccc1NC1=NCCO1` registered a GI50 in the assay on M21 [6] of 18 µM. Besides, the result with M21 [1] was Active. Besides, the result in the assay on M21 [2] was inactive.
The corresponding values for `O=C(CCl)NC(=O)Nc1ccccc1` are 6.9 µM, “inactive” and “inactive”.
For the compound `CC(C)(C)c1ccc(NC(=O)NC(=O)CCl)cc1`, in the assay on M21 [1], the outcome was Active. The outcome in the assay on M21 [2] was inactive.
In the same order, the values of `CC(C)(C)c1ccc(NC2=NCCO2)cc1` are “inactive” and “inactive”.
Regarding `O=C(CCl)NC(=O)Nc1cccc(C2CCCCC2)c1`, the GI50 in the assay on M21 [6] was 2.4 µM. Besides, the outcome in the assay with M21 [1] was Active. For the same compound, the outcome in the assay on M21 [2] was inactive.
For `O=C(NCCCl)Nc1cccc(OC2CCCCC2)c1`, in the assay with M21 [2], the outcome was inactive.
For the compound `O=C(NCCCl)Nc1ccc(OC2CCCCC2)cc1`, the outcome in the assay on M21 [1] was Active. For the same compound, the result in the assay with M21 [2] was inactive.
In the case of `O=C(NCCCl)Nc1ccc(C2CCCC2)cc1`, the GI50 was 27 µM with M21 [6], 18 µM with HT-29 and 26 µM with MCF7 [7]. Further, in the assay on M21 [2], the result was inactive. The Activity in the assay on MCF7 [3] is given as 24%; with MCF7 [4], 63%; in the assay on MCF7 [5], 13%.
